Experiments:
[1] = Cytotoxicity against African green monkey Vero cells assessed as decrease in cell viability after 5 days by MTS/PMS method; assay type: cell-based; details: chlorocebus sabaeus
Method in brief: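 Uninfected Vero cells in MEM Rega-3 with 2% FBS were treated with compound alongside the antiviral assay. Metabolic activity was read by MTS/PMS, and wells were checked microscopically for morphology changes. CC50 is the concentration reducing metabolic activity by 50%, found by logarithmic interpolation. Values are the mean of ≥3 independent experiments.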

[2] = Selectivity index, ratio of CC50 for African green monkey Vero cells to EC50 for Chikungunya virus Indian Ocean 889 infected in African green monkey Vero cells; assay type: toxicity; details: read-out: Ratio CC50/EC50
Chikungunya virus = experiment: Antiviral activity against Chikungunya virus Indian Ocean 889 infected in African green monkey Vero cells assessed as inhibition of virus-induced cytopathic effect after 5 days by MTS/PMS method; assay type: functional, organism-based; details: Indian Ocean 889, Vero, 120 h

## CCOc1ccc(/C=N/NC(=O)/C=C/c2ccc(C)cc2)cc1OCC
[1]
  CC50 at 120 h: > 284 µM
[2]
  selectivity ratio: > 2.5
Chikungunya virus
  EC50: 113 µM
  EC90: > 284 µM

## CCOc1ccc(/C=N/NC(=O)[C@@H]2C[C@H]2c2ccc(C(C)(C)C)cc2)cc1OCC
[1]
  CC50 at 120 h: 72 µM
[2]
  selectivity ratio: 14
Chikungunya virus
  EC50: 5 µM
  EC90: 6.4 µM

## CC(C)(C)c1ccc(/C=C/C(=O)N/N=C/c2ccccc2)cc1
[1]
  CC50 at 120 h: 22.1 µM
[2]
  selectivity ratio: 3.8
Chikungunya virus
  EC50: 5.8 µM
  EC90: 87.5 µM

## CC(C)(C)c1ccc(CCC(=O)N/N=C/c2ccc(O)cc2)cc1
Chikungunya virus
  EC50: 36.4 µM

## CCOc1ccc(/C=N/NC(=O)CCc2ccccc2)cc1OCC
Chikungunya virus
  EC50: > 294 µM
  EC90: > 294 µM

## CC(C)(C)c1ccc(/C=C/C(=O)N/N=C/c2ccc(-c3ccccc3)cc2)cc1
[1]
  CC50 at 120 h: 20.1 µM

## O=C(N/N=C/c1ccc(O)cc1)[C@@H]1C[C@H]1c1ccccc1
[1]
  CC50 at 120 h: 15 µM
[2]
  selectivity ratio: 2.3
Chikungunya virus
  EC50: 6.4 µM
  EC90: 8.7 µM

## CCOc1ccc(/C=N/NC(=O)CCc2ccc(C(C)(C)C)cc2)cc1OCC
Chikungunya virus
  EC50: > 11 µM
  EC90: > 11 µM

## Cc1ccc(/C=N/NC(=O)CCc2ccc(C(C)(C)C)cc2)cc1
Chikungunya virus
  EC50: > 100 µM
  EC90: > 100 µM

## CC(C)(C)c1ccc(/C=C/C(=O)N/N=C/c2ccc(O)cc2)cc1
[1]
  CC50 at 120 h: 7.3 µM

## Cc1ccc(/C=N/NC(=O)CCc2ccccc2)cc1
Chikungunya virus
  EC50: > 375 µM
  EC90: > 375 µM

## CC(C)(C)c1ccc([C@@H]2C[C@H]2C(=O)N/N=C/c2ccc(C(F)(F)F)cc2)cc1
[1]
  CC50 at 120 h: 30 µM
[2]
  selectivity ratio: 2.1
Chikungunya virus
  EC50: 14 µM
  EC90: 19 µM

## Cc1ccc(/C=C/C(=O)N/N=C/c2ccc(C)cc2)cc1
Chikungunya virus
  EC50: > 359 µM
  EC90: > 359 µM

## O=C(/C=C/c1ccccc1)NCc1ccc(C(F)(F)F)cc1
Chikungunya virus
  EC50: > 246 µM
  EC90: > 246 µM

## O=C(CCc1ccccc1)N/N=C/c1ccc(C2CCCCC2)cc1
Chikungunya virus
  EC50: > 96 µM
  EC90: > 96 µM

## C/C(=N\NC(=O)/C=C/c1ccc(C(C)(C)C)cc1)c1ccc(C2CCCCC2)cc1
Chikungunya virus
  EC50: > 248 µM
  EC90: > 248 µM

## C/C(=N\NC(=O)/C=C/c1ccccc1)c1ccc(C2CCCCC2)cc1
Chikungunya virus
  EC50: > 289 µM
  EC90: > 289 µM

## Cc1ccc(/C=N/NC(=O)[C@@H]2C[C@H]2c2ccc(C(C)(C)C)cc2)cc1
Chikungunya virus
  EC50: 6.6 µM

## C/C(=N\NC(=O)CCc1ccc(C(C)(C)C)cc1)c1ccc(C2CCCCC2)cc1
Chikungunya virus
  EC50: > 82.4 µM
  EC90: > 82.4 µM

## C/C(=N\NC(=O)[C@@H]1C[C@H]1c1ccccc1)c1ccc(C2CCCCC2)cc1
[1]
  CC50 at 120 h: 101 µM
[2]
  selectivity ratio: 3.1
Chikungunya virus
  EC50: 32 µM
  EC90: 44 µM

## C/C(=N\NC(=O)/C=C/c1ccc(C(C)(C)C)cc1)c1ccc(Cl)cc1
Chikungunya virus
  EC50: > 282 µM
  EC90: > 282 µM

## COc1ccc(/C(C)=N/NC(=O)[C@@H]2C[C@H]2c2ccccc2)cc1
[1]
  CC50 at 120 h: 72 µM
[2]
  selectivity ratio: 13
Chikungunya virus
  EC50: 5.6 µM
  EC90: 12 µM

## CC(C)c1ccc(/C=N/NC(=O)/C=C/c2ccc(C(C)(C)C)cc2)cc1
[1]
  CC50 at 120 h: 7.4 µM
[2]
  selectivity ratio: 3.5
Chikungunya virus
  EC50: 2.1 µM

## CCOc1ccc(/C=N/NC(=O)/C=C/c2ccc(C(C)(C)C)cc2)cc1OCC
[1]
  CC50 at 120 h: 101 µM
[2]
  selectivity ratio: 32
Chikungunya virus
  EC90: 11 µM

## CC(C)(C)c1ccc(/C=C/C(=O)NCc2ccc(-c3ccccc3)cc2)cc1
[1]
  CC50 at 120 h: 4.3 µM
Chikungunya virus
  EC50: 2.9 µM
  EC90: > 271 µM

## O=C(/C=C/c1ccccc1)NCc1ccc(-c2ccccc2)cc1
Chikungunya virus
  EC50: > 319 µM
  EC90: > 319 µM

## CC(C)(C)c1ccc(/C=C/C(=O)NCc2ccc(C(F)(F)F)cc2)cc1
[1]
  CC50 at 120 h: 115 µM
[2]
  selectivity ratio: 0.9
Chikungunya virus
  EC50: 125 µM
  EC90: 47.9 µM

## C/C(=N\NC(=O)/C=C/c1ccc(C(C)(C)C)cc1)c1cnccn1
[1]
  CC50 at 120 h: > 310 µM
[2]
  selectivity ratio: 1.2
Chikungunya virus
  EC50: 103 µM
  EC90: 122 µM

## CC(C)(C)c1ccc([C@@H]2C[C@H]2C(=O)N/N=C/c2ccc(O)cc2)cc1
Chikungunya virus
  EC50: 2.7 µM
  EC90: 3.8 µM

## Cc1ccc(/C=N/NC(=O)/C=C/c2ccc(C(C)(C)C)cc2)cc1
[1]
  CC50 at 120 h: 124 µM
[2]
  selectivity ratio: 21.4
Chikungunya virus
  EC50: 5.8 µM
  EC90: 10 µM

## COc1ccc(/C=N/NC(=O)/C=C/c2ccc(C(C)(C)C)cc2)cc1
[1]
  CC50 at 120 h: 117 µM
[2]
  selectivity ratio: 19.8
Chikungunya virus
  EC50: 5.9 µM
  EC90: 38.8 µM

## C/C(=N\NC(=O)/C=C/c1ccc(C(C)(C)C)cc1)c1ccc(-c2ccccc2)cc1
Chikungunya virus
  EC50: > 252 µM
  EC90: > 252 µM

## COc1ccc(/C(C)=N/NC(=O)/C=C/c2ccc(C(C)(C)C)cc2)cc1OC
Chikungunya virus
  EC50: > 263 µM
  EC90: > 263 µM

## O=C(CCc1ccccc1)N/N=C/c1ccc(O)cc1
Chikungunya virus
  EC50: > 373 µM
  EC90: > 373 µM

## CCN(CC)CCCC(C)Nc1ccnc2cc(Cl)ccc12 (centres undefined) [CHLOROQUINE]
[1]
  CC50 at 120 h: 89 µM
Chikungunya virus
  EC90: 21 µM

## Cc1ccc(/C=N/NC(=O)/C=C/c2ccccc2)cc1
[1]
  CC50 at 120 h: 84.4 µM
[2]
  selectivity ratio: 0.9
Chikungunya virus
  EC50: 93.3 µM
  EC90: > 284 µM

## CC(C)(C)c1ccc(/C=C/C(=O)N/N=C/c2ccc([N+](=O)[O-])cc2)cc1
Chikungunya virus
  EC50: > 285 µM
  EC90: > 285 µM

## CC(C)(C)c1ccc(/C=C/C(=O)N/N=C/c2ccc(C(C)(C)C)cc2)cc1
Chikungunya virus
  EC50: > 276 µM
  EC90: > 276 µM

— ChEMBL document CHEMBL4184212, “Design, synthesis and evaluation against Chikungunya virus of novel small-molecule antiviral agents” (Bioorg Med Chem, 2018)
